In series [1] the target is T1, Protein cereblon/Bromodomain-containing protein 4/Cullin-4A (Homo sapiens) (UniProt O60885+Q96SW2+Q13619). As to the kind of experiment: Induction of cereblon/cullin 4A-mediated BRD4 degradation in human RS4:11 cells at 1 nM after 3 hrs in presence of proteosome inhibitor MG-132 by Western blot method. The series is classed as cell-based.
In series [2] the target is T2, Protein cereblon/Bromodomain-containing protein 2/Cullin-4A (Homo sapiens) (UniProt P25440+Q96SW2+Q13619). Briefly: Induction of cereblon/cullin 4A-mediated BRD2 degradation in human RS4:11 cells at 1 nM after 3 hrs in presence of proteosome inhibitor MG-132 by Western blot method. In kind it is cell-based.
T2 sequence (P25440 whole entry, looked up): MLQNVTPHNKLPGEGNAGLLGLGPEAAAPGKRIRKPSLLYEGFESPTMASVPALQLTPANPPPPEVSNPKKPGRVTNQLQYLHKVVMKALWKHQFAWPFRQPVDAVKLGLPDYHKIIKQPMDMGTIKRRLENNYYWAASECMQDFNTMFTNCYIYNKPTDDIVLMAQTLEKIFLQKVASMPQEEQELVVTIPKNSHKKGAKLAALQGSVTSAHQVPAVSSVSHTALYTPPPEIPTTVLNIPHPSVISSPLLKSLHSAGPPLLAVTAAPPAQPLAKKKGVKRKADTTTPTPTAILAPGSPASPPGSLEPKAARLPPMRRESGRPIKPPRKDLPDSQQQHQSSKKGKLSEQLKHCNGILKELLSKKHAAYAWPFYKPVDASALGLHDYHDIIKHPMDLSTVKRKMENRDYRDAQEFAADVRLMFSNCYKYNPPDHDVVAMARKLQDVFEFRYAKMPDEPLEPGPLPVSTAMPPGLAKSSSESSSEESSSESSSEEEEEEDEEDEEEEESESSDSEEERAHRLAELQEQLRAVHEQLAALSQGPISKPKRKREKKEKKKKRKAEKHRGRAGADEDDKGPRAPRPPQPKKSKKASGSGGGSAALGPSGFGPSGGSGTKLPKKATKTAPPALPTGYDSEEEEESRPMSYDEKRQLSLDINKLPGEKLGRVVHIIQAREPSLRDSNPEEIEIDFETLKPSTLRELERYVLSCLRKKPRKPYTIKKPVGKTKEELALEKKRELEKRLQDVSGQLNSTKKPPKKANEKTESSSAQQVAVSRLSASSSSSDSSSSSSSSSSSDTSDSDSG
T2 sequence (Q13619 whole entry, looked up): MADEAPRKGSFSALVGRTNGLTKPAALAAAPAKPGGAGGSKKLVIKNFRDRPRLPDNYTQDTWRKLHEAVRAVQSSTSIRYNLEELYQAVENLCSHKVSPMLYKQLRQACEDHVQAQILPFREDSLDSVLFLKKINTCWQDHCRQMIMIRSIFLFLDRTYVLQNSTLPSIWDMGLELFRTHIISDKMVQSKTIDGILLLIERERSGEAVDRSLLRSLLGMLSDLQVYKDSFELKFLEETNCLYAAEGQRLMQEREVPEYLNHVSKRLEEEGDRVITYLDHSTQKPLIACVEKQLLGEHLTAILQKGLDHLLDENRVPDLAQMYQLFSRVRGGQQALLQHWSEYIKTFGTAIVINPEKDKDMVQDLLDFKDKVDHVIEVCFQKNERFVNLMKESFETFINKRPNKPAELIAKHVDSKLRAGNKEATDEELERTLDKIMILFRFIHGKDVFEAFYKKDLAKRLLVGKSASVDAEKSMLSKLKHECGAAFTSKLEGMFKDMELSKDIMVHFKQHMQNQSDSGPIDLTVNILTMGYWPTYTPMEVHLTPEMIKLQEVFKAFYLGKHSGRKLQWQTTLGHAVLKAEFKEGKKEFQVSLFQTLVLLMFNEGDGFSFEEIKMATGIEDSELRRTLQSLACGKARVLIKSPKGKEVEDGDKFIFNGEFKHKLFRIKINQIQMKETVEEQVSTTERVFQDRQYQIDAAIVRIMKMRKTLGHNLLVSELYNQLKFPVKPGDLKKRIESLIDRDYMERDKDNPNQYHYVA
T2 sequence (Q96SW2 whole entry, looked up): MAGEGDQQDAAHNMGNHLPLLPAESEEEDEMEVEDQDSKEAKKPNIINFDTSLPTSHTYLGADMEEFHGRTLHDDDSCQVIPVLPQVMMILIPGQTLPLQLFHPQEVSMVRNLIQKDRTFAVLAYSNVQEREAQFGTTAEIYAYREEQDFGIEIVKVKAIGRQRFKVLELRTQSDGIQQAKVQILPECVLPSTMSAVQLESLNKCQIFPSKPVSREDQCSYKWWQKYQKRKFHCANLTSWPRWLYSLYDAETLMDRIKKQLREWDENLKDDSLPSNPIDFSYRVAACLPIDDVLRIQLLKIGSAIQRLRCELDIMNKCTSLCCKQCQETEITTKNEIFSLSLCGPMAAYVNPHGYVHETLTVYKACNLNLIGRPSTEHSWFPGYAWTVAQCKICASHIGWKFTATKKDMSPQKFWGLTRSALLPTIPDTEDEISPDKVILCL
For series [3], the target named is T1, Protein cereblon/Bromodomain-containing protein 4/Cullin-4A (Homo sapiens). As to the kind of experiment: Induction of cereblon/cullin 4A-mediated BRD4 degradation in human RS4:11 cells at 1 nM after 3 hrs in presence of cereblon inhibitor lenalidomide by Western blot method. In kind it is cell-based.
Series [4] concerns the target T3, Protein cereblon/Bromodomain-containing protein 3/Cullin-4A (Homo sapiens) (UniProt Q15059+Q96SW2+Q13619). Briefly: Induction of cereblon/cullin 4A-mediated BRD3 degradation in human RS4:11 cells at 1 nM after 3 hrs in presence of cereblon inhibitor lenalidomide by Western blot method. The series is classed as cell-based.
Series [5] has as its target T2, Protein cereblon/Bromodomain-containing protein 2/Cullin-4A (Homo sapiens). As to the kind of experiment: Induction of cereblon/cullin 4A-mediated BRD2 degradation in human RS4:11 cells at 1 nM after 3 hrs in presence of NAE inhibitor MLN4924 by Western blot method. The series is classed as cell-based.
Series [6] deals with T1, Protein cereblon/Bromodomain-containing protein 4/Cullin-4A (Homo sapiens). As to the kind of experiment: Induction of cereblon/cullin 4A-mediated BRD4 degradation in human RS4:11 cells at 1 nM after 3 hrs in presence of NAE inhibitor MLN4924 by Western blot method. The series is classed as cell-based.
Series [7] shares this target. As to the kind of experiment: Induction of cereblon/cullin 4A-mediated BRD4 degradation in human RS4:11 cells at 1 nM after 3 hrs in presence of BET inhibitor 4-((3-Cyclopropyl-1-ethyl-1H-pyrazol-5-yl)amino)-7-(3,5-dimethylisoxazol-4-yl)-6-methoxy-N-methyl-9H-pyrimido[4,5-b]-indole-2-carboxamide by Western blot method. In kind it is cell-based.
Series [8] addresses T3, Protein cereblon/Bromodomain-containing protein 3/Cullin-4A (Homo sapiens). Briefly: Induction of cereblon/cullin 4A-mediated BRD3 degradation in human RS4:11 cells at 0.1 nM after 24 hrs by Western blot method. The series is classed as cell-based. The gist of the method: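 Western blot of RS4;11 cells (2 × 10⁶ cells/well) in RPMI 1640 with 10% FBS, 37 °C, 5% CO₂, used within three months of thawing. Compound exposure was 3 h or 24 h at the indicated concentrations. Cells were lysed in RIPA with protease inhibitors, and BRD2, BRD3 and BRD4 were detected with specific antibodies, with GAPDH as loading control.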

Series [9] addresses T2, Protein cereblon/Bromodomain-containing protein 2/Cullin-4A (Homo sapiens). As to the kind of experiment: Induction of cereblon/cullin 4A-mediated BRD2 degradation in human RS4:11 cells at 0.1 nM after 24 hrs by Western blot method. In kind it is cell-based. Summed up: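 RS4;11 cells (2 × 10⁶/well) treated for 24 h at the indicated concentrations. Lysed in RIPA with protease inhibitors and immunoblotted for BRD2, BRD3, BRD4, c-Myc and PARP, with GAPDH as loading control.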

Series [10] has the same target. Briefly: Induction of cereblon/cullin 4A-mediated BRD2 degradation in human RS4:11 cells after 3 hrs by Western blot method. The series is classed as cell-based. The gist of the method:
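RS4;11 cells (2 × 10⁶/well) treated for 3 h at the indicated concentrations. Lysed in RIPA with protease inhibitors and immunoblotted for BRD2, BRD3 and BRD4 with specific antibodies.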

The subject of series [11] is RS4-11. As to the kind of experiment: Induction of cell cycle arrest in human RS4:11 cells after 24 hrs by propidium iodide staining based flow cytometry. The series is classed as functional. The gist of the method:
(§1)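 RS4;11 or MOLM-13 cells treated with compound for 24 h, then analyzed by flow cytometry. Cell cycle read by propidium iodide staining and apoptosis by annexin V/propidium iodide staining.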

The subject of series [12] is MOLM-13. Briefly: Induction of cell cycle arrest in human MOLM13 cells after 24 hrs by propidium iodide staining based flow cytometry. In kind it is functional. The gist of the method:
as §1

The test system of series [13] is RS4-11. Briefly: Induction of apoptosis in human RS4:11 cells at 3 to 10 nM after 24 hrs by Annexin-V/propidium iodide staining based flow cytometry. In kind it is functional, cell-based. Summed up: as §1
The subject of series [14] is MOLM-13. As to the kind of experiment: Induction of apoptosis in human MOLM13 cells at 3 to 10 nM after 24 hrs by Annexin-V/propidium iodide staining based flow cytometry. The series is classed as functional, cell-based. The gist of the method:
as §1

Series [15] has as its system RS4-11. As to the kind of experiment: Antitumor activity against human RS4:11 cells xenografted in SCID mouse assessed as tumor growth regression at 5 mg/kg, iv […] administered every other day three times per week for 3 weeks relative to control. In kind it is functional. Summed up: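 SCID mice given 5×10⁶ RS4;11 cells in 50% Matrigel subcutaneously on the dorsal side, one tumor per mouse. Randomized at ~100 mm³, then dosed 5 mg/kg iv every other day, three times a week for 3 weeks. Tumors measured by caliper 2–3 times/week, V = LW²/2. Body weight recorded 2–3 times/week and daily toxicity checks made.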

Series [16] deals with Mus musculus. As to the kind of experiment: Toxicity in SCID mouse xenografted with human RS4:11 cells assessed as body weight loss at 5 mg/kg, iv […] administered every other day three times per week for 3 weeks. The series is classed as organism-based. The note with it: in vivo, 504 h. Summed up:
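SCID mice carried subcutaneous dorsal RS4;11 xenografts (5 × 10⁶ cells in 50% Matrigel). Once tumors reached ∼100 mm³, mice were randomized to treatment or vehicle. Dosing was 5 mg/kg iv every other day, three times weekly, for 3 weeks. Animals were checked daily for toxicity and weighed 2–3 times weekly during treatment, then at least weekly afterward.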

Series [17] relates to Mus musculus. As to the kind of experiment: In vivo induction of cereblon/cullin 4A-mediated BRD2 degradation in tumor of SCID mouse xenografted with human RS4:11 cells at 5 mg/kg, iv administered as single dose measured after 24 hrs by Western blot method. The series is classed as functional, organism-based. The gist of the method: (§2)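 SCID mice bearing subcutaneous RS4;11 tumors received a single 5 mg/kg iv dose. Sacrificed at 1, 3, 6 and 24 h, with vehicle controls at 6 h, two mice per time point. Tumors ground in liquid nitrogen and lysed in CHAPS buffer, then immunoblotted for BRD2/3/4, c-Myc, PARP/cleaved PARP and caspase-3/cleaved caspase-3. Actin served as loading control.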

Series [18] relates to Mus musculus. As to the kind of experiment: Increase in caspase-3 cleavage in tumor of SCID mouse xenografted with human RS4:11 cells at 5 mg/kg administered as single dose measured up to 6 hrs by Western blot method. In kind it is functional, organism-based. Summed up: as §2
A short description of series [19]: Drug metabolism in mouse liver microsomes assessed as metabolite m1 formation at 10 uM after 20 to 40 mins in presence of beta-NADPH […]. In kind it is ADME, microsome.
Series [20] in a line: Drug metabolism in mouse liver microsomes assessed as metabolite m2 formation at 10 uM after 20 to 40 mins in presence of beta-NADPH […]. In kind it is ADME, microsome.
A short description of series [21]: Drug metabolism in mouse liver microsomes assessed as metabolite m3 formation at 10 uM after 20 to 40 mins in presence of beta-NADPH […]. In kind it is ADME, microsome.
Series [22] is described as follows: Drug metabolism in mouse liver microsomes assessed as N-butyl-4-(3-cyclopropyl-1-ethyl-1H-pyrazol-5-ylamino)-7-(3,5-dimethylisoxazol-4-yl)-6-methoxy-9H-pyrimido[4,5-b]indole-2-carboxamide formation at 10 uM after 20 to 40 mins in presence of beta-NADPH […]. The series is classed as ADME, microsome.
Series [23] can be described thus: Drug metabolism in mouse liver microsomes assessed as 4-(3-cyclopropyl-1H-pyrazol-5-ylamino)-7-(3,5-dimethylisoxazol-4-yl)-N-(5-(2-(2,6-dioxopiperidin-3-yl)-1-oxoisoindolin-4-yl)pentyl)-6-methoxy-9H-pyrimido[4,5-b]indole-2-carboxamide formation at 10 uM after 20 to 40 mins in presence of beta-NADPH […]. In kind it is ADME, microsome.

Active and inactive are the calls of the source. The rule behind the calls is not given here.

We go through 1 compound from ChEMBL document CHEMBL4219021, “Discovery of a Small-Molecule Degrader of Bromodomain and Extra-Terminal (BET) Proteins with Picomolar Cellular Potencies and Capable of Achieving Tumor Regression” (J Med Chem, 2018).

T3 sequence (Q13619 whole entry, looked up): as the sequence (Q13619 whole entry, looked up) above
T3 sequence (Q15059 whole entry, looked up): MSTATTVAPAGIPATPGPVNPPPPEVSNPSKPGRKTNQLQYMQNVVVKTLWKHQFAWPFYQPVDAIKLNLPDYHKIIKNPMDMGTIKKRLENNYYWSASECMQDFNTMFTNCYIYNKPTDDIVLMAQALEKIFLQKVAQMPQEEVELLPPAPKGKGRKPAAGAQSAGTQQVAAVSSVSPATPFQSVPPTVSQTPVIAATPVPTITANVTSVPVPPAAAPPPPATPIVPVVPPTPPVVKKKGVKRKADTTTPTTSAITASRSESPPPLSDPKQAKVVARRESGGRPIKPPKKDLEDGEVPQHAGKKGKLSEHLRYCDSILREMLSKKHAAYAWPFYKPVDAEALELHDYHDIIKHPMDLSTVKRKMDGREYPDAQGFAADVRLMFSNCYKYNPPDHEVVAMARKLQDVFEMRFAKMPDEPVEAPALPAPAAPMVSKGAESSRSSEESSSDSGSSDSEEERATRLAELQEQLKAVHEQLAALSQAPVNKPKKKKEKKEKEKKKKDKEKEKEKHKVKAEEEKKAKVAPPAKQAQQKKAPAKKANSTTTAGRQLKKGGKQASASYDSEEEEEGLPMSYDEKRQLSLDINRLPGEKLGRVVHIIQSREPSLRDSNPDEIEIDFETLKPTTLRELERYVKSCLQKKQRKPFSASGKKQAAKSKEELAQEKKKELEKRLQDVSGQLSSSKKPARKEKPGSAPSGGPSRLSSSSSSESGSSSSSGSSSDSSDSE
T3 sequence (Q96SW2 whole entry, looked up): as the sequence (Q96SW2 whole entry, looked up) above

Take `CCn1nc(C2CC2)cc1Nc1nc(C(=O)NCCCCCc2cccc3c2CN(C2CCC(=O)NC2=O)C3=O)nc2[nH]c3cc(-c4c(C)noc4C)c(OC)cc3c12` (stereo not drawn): the result in series [1], in [2], in [3], in [4], in [5] and in series [6] was inactive. Further, the result in series [7] was inactive. Further, the outcome (in series [8]; in [9]; with RS4-11 [13]; with MOLM-13 [14]; in the series on Mus musculus [17]; in the series on Mus musculus [18]) was Active. The Activity entry was “Dose-dependent effect” in series [10]; “Dose-dependent effect” in the series on RS4-11 [11]; “Dose-dependent effect” with MOLM-13 [12]; more than 90% in the series on RS4-11 [15]; “Non-Toxic” in the series on Mus musculus [16]. The Drug metabolism result in series [19], in [20], in series [21], in [22] and in series [23] was “Metabolite_Detected” in each case.
